Activity calls are given as the source filed them. No cut-off for these calls is given here.
Columns and labels:
[1] = Emission property of the compound in DMSO assessed as stokes shift by fluorescence spectrophotometric method; format: physicochemical
How it was run: (§1)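 Fluorescence spectra recorded on a spectrofluorometer with slits of 1 nm for excitation and 1 or 2 nm for emission.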

[2] = Absorption property of the compound in DMSO assessed as soret band absorption coefficient by UV-visible spectrophotometric method; format: physicochemical
How it was run: (§2)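 UV–visible absorption spectra recorded in DMSO at concentrations 1, 2, 4, 6, 8, 10 µM, with the concentration dependence used to follow aggregation.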

[3] = Absorption property of the compound in DMSO assessed as soret band maximum absorption wavelength by UV-visible spectrophotometric method; format: physicochemical; how it was run: as §2
[4] = Absorption property of the compound in DMSO assessed as Q band absorption coefficient by UV-visible spectrophotometric method; format: physicochemical; how it was run: as §2
[5] = tested on: HeLa; assay: Phototoxicity against human HeLa cells assessed as reduction in cell viability preincubated for 24 hrs followed by irradiated with 16 J/cm2 of 650 nanometer laser light measured after 24 hrs by MTT assay; format: functional, cell-based; conditions: light or radiation study
How it was run: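 HeLa cells at 2 × 10^4 cells/well were attached for 24 h and given compound at a range of final concentrations for 24 h in the dark. After two PBS washes, cells were irradiated with a 650 nm Nd:YAG laser (doses 0–16 J/cm²). MTT viability was read 24 h later as % survival normalised to no-drug cells. Triplicate experiments.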

[6] = Dark toxicity in human HeLa cells assessed as reduction in cell viability after 24 hrs by MTT assay; format: cell-based
How it was run: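 HeLa cells in DMEM with 10% FBS (37 °C, 5% CO2) were seeded at 2 × 10^4 cells/well and attached for 24 h. Compound at a range of final concentrations was taken up for 24 h in the dark, cells were washed with PBS and left unirradiated. MTT viability was read 24 h later as % survival normalised to no-drug cells. Triplicate experiments.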

[7] = Induction of singlet oxygen generation in DMF solution assessed as singlet oxygen quantum yield irradiated with 650 nanometer laser light by DPBF-based assay; format: functional
[8] = Emission property of the compound in DMSO assessed as maximum emission wavelength at 4 uM by fluorescence spectrophotometric method; format: physicochemical; how it was run: as §1
[9] = Emission property of the compound in DMSO assessed as maximum excited state emission wavelength at 4 uM by fluorescence spectrophotometric method; format: physicochemical; how it was run: as §1
[10] = Absorption property of the compound in DMSO assessed as Q band maximum absorption wavelength by UV-visible spectrophotometric method; format: physicochemical; how it was run: as §2
[11] = Absorption property of the compound in DMSO assessed as soret band wavelength molar absorption coefficient by UV-visible spectrophotometric method; format: physicochemical; how it was run: as §2
[12] = Absorption property of the compound in DMSO assessed as Q band wavelength molar absorption coefficient by UV-visible spectrophotometric method; format: physicochemical; how it was run: as §2
[13] = Absorption property of the compound in DMSO assessed as Q band molar attenuation coefficient by UV-visible spectrophotometric method; format: physicochemical; how it was run: as §2
[14] = Drug localization in nuclear membrane of human HeLa cells at 5 uM incubated for 4 hrs in dark by Hoechst 33342 staining based confocal fluorescence microscopy; format: ADME, cell membranes
How it was run: (§3)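 HeLa cells at 1 × 10^5 cells/mL on poly-L-lysine coverslips for 24 h, then 5 µM drug for 4 h in the dark at 37 °C. Nuclei were stained with Hoechst 33342 for 10 min at 37 °C, and cells fixed in 4% paraformaldehyde at 4 °C for 30 min. Confocal imaging: drug excited at 417 nm, emission 600–700 nm; Hoechst excited at 350 nm, emission 450–500 nm.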

[15] = Drug localization in cytoplasm of human HeLa cells at 5 uM incubated for 4 hrs in dark by Hoechst 33342 staining based confocal fluorescence microscopy; format: ADME, subcellular; how it was run: as §3
[16] = tested on: HeLa; assay: Photodynamic antitumor activity against human HeLa cells xenografted in BALB/c nude mouse assessed as reduction in tumor volume at 5 mg/kg, iv followed by laser light irradiation at 100 J/cm2

Question: Which Activity [1] does the source give for `C1=Cc2nc1c(-c1ccccc1)c1ccc([nH]1)c(-c1ccccc1)c1nc(c(-c3ccccc3)c3ccc([nH]3)c2-c2ccccc2)C(N2CCCC2)=C1` here?
Answer: 1 nm

Question: What about the Activity [2] of the same compound?
Answer: 14.53 10^4/M/cm

Question: What about the Activity [3] of the same compound?
Answer: 412 nm

Question: And the Activity [4]?
Answer: 0.44 10^4/M/cm

Question: And the IC50 [5]?
Answer: 4.56 µM

Question: And the IC50 at 24 h [6]?
Answer: 172 µM

Question: And the Activity [7]?
Answer: 0.43

Question: What about the Activity [8] of the same compound?
Answer: 665 nm

Question: And the Activity [9]?
Answer: 412 nm

Question: What about the Activity [10] of the same compound?
Answer: 601 nm

Question: What about the Activity [11] of the same compound?
Answer: 528 nm

Question: And the Activity [12]?
Answer: 664 nm

Question: And the Activity [13]?
Answer: 0.25 10^4/M/cm

Question: With `C1=Cc2nc1c(-c1ccccc1)c1ccc([nH]1)c(-c1ccccc1)c1nc(c(-c3ccccc3)c3ccc([nH]3)c2-c2ccccc2)C(N2CCOCC2)=C1` as the compound, how does the Activity [1] read?
Answer: 13 nm

Question: What about the Activity [2] of the same compound?
Answer: 16.08 10^4/M/cm

Question: What about the Activity [3] of the same compound?
Answer: 417 nm

Question: And the Activity [4]?
Answer: 0.69 10^4/M/cm

Question: And the IC50 [5]?
Answer: 5.06 µM

Question: And the IC50 at 24 h [6]?
Answer: 93.4 µM

Question: And the Activity [7]?
Answer: 0.25

Question: And the Activity [8]?
Answer: 663 nm

Question: What about the Activity [9] of the same compound?
Answer: 417 nm

Question: What about the Activity [10] of the same compound?
Answer: 596 nm

Question: And the Activity [11]?
Answer: 522 nm

Question: And the Activity [12]?
Answer: 650 nm

Question: And the Activity [13]?
Answer: 0.56 10^4/M/cm

Question: For `Cc1ccc(-c2c3nc(c(-c4ccc(C)cc4)c4ccc([nH]4)c(-c4ccc(C)cc4)c4nc(c(-c5ccc(C)cc5)c5ccc2[nH]5)C=C4N2CCCC2)C=C3)cc1`, which Activity [1] is on record?
Answer: 4 nm

Question: And the Activity [2]?
Answer: 16.52 10^4/M/cm

Question: What about the Activity [3] of the same compound?
Answer: 414 nm

Question: And the Activity [4]?
Answer: 0.58 10^4/M/cm

Question: What about the IC50 [5] of the same compound?
Answer: 5.33 µM

Question: What about the IC50 at 24 h [6] of the same compound?
Answer: 280 µM

Question: What about the Activity [7] of the same compound?
Answer: 0.54

Question: What about the Activity [8] of the same compound?
Answer: 671 nm

Question: And the Activity [9]?
Answer: 414 nm

Question: And the Activity [10]?
Answer: 602 nm

Question: And the Activity [11]?
Answer: 531 nm

Question: And the Activity [12]?
Answer: 666 nm

Question: And the Activity [13]?
Answer: 0.34 10^4/M/cm

Question: Which Activity [1] does the source give for `COc1ccc(-c2c3nc(c(-c4ccc(OC)cc4)c4ccc([nH]4)c(-c4ccc(OC)cc4)c4nc(c(-c5ccc(OC)cc5)c5ccc2[nH]5)C=C4N2CCCC2)C=C3)cc1` here?
Answer: 15 nm

Question: And the Activity [2]?
Answer: 13.43 10^4/M/cm

Question: And the Activity [3]?
Answer: 417 nm

Question: What about the Activity [4] of the same compound?
Answer: 0.68 10^4/M/cm

Question: And the Drug uptake [14]?
Answer: Active

Question: What about the Drug uptake [15] of the same compound?
Answer: Active

Question: And the IC50 [5]?
Answer: 4.38 µM

Question: And the IC50 at 24 h [6]?
Answer: 387 µM

Question: What about the Activity [7] of the same compound?
Answer: 0.56

Question: What about the Activity [8] of the same compound?
Answer: 683 nm

Question: And the Activity [9]?
Answer: 417 nm

Question: And the Activity [10]?
Answer: 603 nm

Question: And the Activity [11]?
Answer: 535 nm

Question: And the Activity [12]?
Answer: 668 nm

Question: What about the Activity [13] of the same compound?
Answer: 0.54 10^4/M/cm

Question: What about the Activity [16] of the same compound?
Answer: Active

Question: For `C1=Cc2nc1c(-c1ccccc1)c1ccc([nH]1)c(-c1ccccc1)c1nc(c(-c3ccccc3)c3ccc([nH]3)c2-c2ccccc2)C(N2CCCCC2)=C1`, which Activity [1] is on record?
Answer: 19 nm

Question: What about the Activity [2] of the same compound?
Answer: 8.32 10^4/M/cm

Question: And the Activity [3]?
Answer: 412 nm

Question: What about the Activity [4] of the same compound?
Answer: 0.27 10^4/M/cm

Question: And the IC50 [5]?
Answer: 5.56 µM

Question: And the IC50 at 24 h [6]?
Answer: 110 µM

Question: What about the Activity [7] of the same compound?
Answer: 0.19

Question: What about the Activity [8] of the same compound?
Answer: 669 nm

Question: And the Activity [9]?
Answer: 412 nm

Question: And the Activity [10]?
Answer: 596 nm

Question: What about the Activity [11] of the same compound?
Answer: 524 nm

Question: And the Activity [12]?
Answer: 650 nm

Question: And the Activity [13]?
Answer: 0.16 10^4/M/cm

Question: With `Clc1ccc(-c2c3nc(c(-c4ccc(Cl)cc4)c4ccc([nH]4)c(-c4ccc(Cl)cc4)c4nc(c(-c5ccc(Cl)cc5)c5ccc2[nH]5)C=C4N2CCCC2)C=C3)cc1` as the compound, how does the Activity [1] read?
Answer: 17 nm

Question: What about the Activity [2] of the same compound?
Answer: 14.75 10^4/M/cm

Question: And the Activity [3]?
Answer: 412 nm

Question: And the Activity [4]?
Answer: 0.73 10^4/M/cm

Question: What about the IC50 [5] of the same compound?
Answer: 6.43 µM

Question: What about the IC50 at 24 h [6] of the same compound?
Answer: 81.6 µM

Question: What about the Activity [7] of the same compound?
Answer: 0.2

Question: And the Activity [8]?
Answer: 665 nm

Question: And the Activity [9]?
Answer: 412 nm

Question: What about the Activity [10] of the same compound?
Answer: 594 nm

Question: And the Activity [11]?
Answer: 521 nm

Question: And the Activity [12]?
Answer: 648 nm

Question: What about the Activity [13] of the same compound?
Answer: 0.67 10^4/M/cm

Question: With `COC(C)c1c(C)c2cc3nc(cc4[nH]c(cc5nc(cc1[nH]2)C(C)=C5C(C)O)c(C)c4CCC(=O)O)C(CCC(=O)O)=C3C` (centres undefined) as the compound, how does the IC50 [5] read?
Answer: 9.46 µM

Question: And the IC50 at 24 h [6]?
Answer: 345 µM

Question: And the Activity [7]?
Answer: 0.18

From ChEMBL document CHEMBL4680081, “Synthesis, photophysical properties and biological evaluation of β-alkylaminoporphyrin for photodynamic therapy” (Bioorg Med Chem, 2016)
